This note sets out measurements from ChEMBL document CHEMBL1147130, “Dihydropyridopyrazinones and dihydropteridinones as corticotropin-releasing factor-1 receptor antagonists: structure-activity relationships and computational modeling” (J Med Chem, 2007).

This assay deals with T1, Corticotropin-releasing factor receptor 1 (Rattus norvegicus, UniProt P35353).
T1 sequence (P35353 whole entry): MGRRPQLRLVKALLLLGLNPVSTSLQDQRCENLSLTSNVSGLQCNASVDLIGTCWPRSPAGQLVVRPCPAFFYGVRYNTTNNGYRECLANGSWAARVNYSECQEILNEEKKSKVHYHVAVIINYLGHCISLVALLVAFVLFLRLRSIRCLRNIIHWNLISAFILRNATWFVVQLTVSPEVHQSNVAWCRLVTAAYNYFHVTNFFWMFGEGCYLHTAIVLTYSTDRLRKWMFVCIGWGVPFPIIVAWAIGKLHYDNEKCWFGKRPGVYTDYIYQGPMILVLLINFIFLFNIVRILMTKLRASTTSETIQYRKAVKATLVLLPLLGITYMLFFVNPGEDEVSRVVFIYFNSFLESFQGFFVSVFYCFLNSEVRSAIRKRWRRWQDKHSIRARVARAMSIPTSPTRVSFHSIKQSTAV
Description: Displacement of [125I]Tyr-o-CRF from CRF1 receptor in rat frontal cortex homogenates. It is filed as tissue-based. The procedure, abridged: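 Bound ligand collected by filtration on PEI-treated glass fiber filters and gamma counted. Nonspecific binding defined with 1 µM DMP696.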
A general note: Loss of bound radioactivity is the signal in a displacement assay; it reports binding, not function.

In general, IC50 refers to the concentration that gives 50% inhibition. `CCCCN(CC)c1nc(C)nc2c1NCCN2c1ccc(OC)cc1C` yielded an IC50 of 11.7 nM.

`CCCN(CCOC)c1cc(C)nc2c1NC(=O)CN2c1cc(OC)c(OC)cc1C`: the IC50 worked out at 43 nM.

For `CCCN(CCOC)c1cc(C)nc2c1NCCN2c1cc(OC)c(OC)cc1C`, the IC50 amounted to 87 nM.

`CCCCN(CC)c1nc(C)nc2c1NC(=O)CN2c1ccc(C(C)=O)cc1C`: the IC50 is 713 nM.

As for `CCCN(CCOC)c1nc(C)nc2c1NCCN2c1cc(OC)c(OC)cc1C`, the IC50 was determined as 210 nM.

Regarding `CCCCN(CC)c1cc(C)nc2c1NCCN2c1ccc(C(C)=O)cc1C`, the IC50 was 8.2 nM.

As for `CCCCN(CC)c1nc(C)nc2c1NCCN2c1ccc(C(C)=O)cc1C`, the IC50 was found to be 172 nM.

The compound `CCCCN(CC)c1cc(C)nc2c1NC(=O)CN2c1ccc(C#N)cc1C` gave an IC50 of 3.3 nM.

`CCCCN(CC)c1nc(C)nc2c1NC(=O)CN2c1ccc(OC)cc1C` registered an IC50 of 95 nM.

The compound `CCCCN(CC)c1nc(C)nc2c1NCCN2c1ccc(C#N)cc1C` had an IC50 of 102 nM.

With `CCCCN(CC)c1cc(C)nc2c1NCCN2c1ccc(OC)nc1OC`, the 50% inhibitory concentration (IC50) is 2.2 nM.

`CCCCN(CC)c1nc(C)nc2c1NC(=O)CN2c1ccc(OC)nc1OC` displayed an IC50 of 60 nM.

Consider `CCCCN(CC)c1nc(C)nc2c1NC(=O)CN2c1ccc(C#N)cc1C`, for which the IC50 amounted to 573 nM.

`CCCCN(CC)c1cc(C)nc2c1NCCN2c1ccc(OC)cc1C`: the IC50 is 4.2 nM.

In turn, `CCCCN(CC)c1cc(C)nc2c1NC(=O)CN2c1ccc(C(C)=O)cc1C` came in with an IC50 of 5.8 nM.

`CCCCN(CC)c1cc(C)nc2c1NCCN2c1ccc(C#N)cc1C` returned an IC50 of 3.5 nM.

The compound `CCCCN(CC)c1nc(C)nc2c1NCCN2c1ccc(OC)nc1OC` had an IC50 of 9.9 nM.
